# Data from ChEMBL document CHEMBL1124639, “Synthesis and in vitro pharmacology of arpromidine and related phenyl(pyridylalkyl)guanidines, a potential new class of positive inotropic drugs” (J Med Chem, 1989).
# Columns and labels:
# Cavia porcellus [1] = organism: Cavia porcellus; test: Increase in heart rate with maximal inotropic response in isolated perfused guinea pig heart; type: functional
# Outline: (§1)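 Langendorff-perfused isolated guinea pig heart. Compounds were given as a bolus injected into the perfusion stream, with impromidine as reference. Net increases in LV dp/dtmax, heart rate and coronary flow were expressed against impromidine = 100% in a control group (n = 6 each). Relative potency was taken from molar ED50 ratios versus impromidine = 100%.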
# Cavia porcellus [2] = organism: Cavia porcellus; test: Chronotropic effect assessed from maximal increase in delta LV (dp/dtmax) in isolated perfused guinea pig heart; type: functional; settings: in the assay text read “Inotropic effect” for “Chronotropic effect”; outline: as §1
# Cavia porcellus [3] = organism: Cavia porcellus; test: Increase in coronary flow with maximal inotropic response in isolated perfused guinea pig heart; type: functional; set-up: unit not given beside the values; outline: as §1
# Cavia porcellus [4] = organism: Cavia porcellus; test: Relative potency with impromidine (100%) in isolated perfused guinea pig heart; type: functional; outline: as §1
# [5] = molecular target: Histamine H2 receptor (Cavia porcellus) (UniProt P47747); test: Histamine H2 receptor agonistic activity (as a measure of agonism) at the isolated right atrium of guinea pig, activity relative to histamine.; type: functional, tissue-based; settings: Cardiac atrium
# Outline: (§2)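 Spontaneously beating isolated guinea pig right atrium with a positive chronotropic read-out. Cumulative concentration-response curves were run against histamine dihydrochloride as the standard. Incubation after each concentration was usually 25 min, adjusted until equilibrium. H2 selectivity was checked with cimetidine (10 µM and 1 µM) and metoprolol (1 µM). Potency relative to histamine = 1 was calculated from mean pD2 values.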
# [6] = molecular target: Histamine H2 receptor (Cavia porcellus) (UniProt P47747); test: Intrinsic activity (as a measure of agonism) on electrically stimulated papillary muscle of guinea pig; type: functional, tissue-based; settings: Muscle tissue
# Outline: (§3)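 Isolated right-ventricular papillary muscle from guinea pig, electrically paced at 1 Hz with 1 ms pulses, in Krebs-Henseleit solution gassed with O2/CO2 95:5 at 32.5 °C. Compounds were tested as hydrohalide salts. Cumulative concentration-response curves of contractile force were run against histamine as the standard agonist. […] relative potency were taken from pD2, with histamine maximum = 1.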
# [7] = molecular target: Histamine H2 receptor (Cavia porcellus) (UniProt P47747); test: Potency relative to histamine calculated from mean pD2 value in guinea pig right atrium.; type: functional, tissue-based; settings: Cardiac atrium; outline: as §2
# [8] = molecular target: Histamine H2 receptor (Cavia porcellus) (UniProt P47747); test: Histamine H2 receptor agonism relative to histamine on isolated guinea pig right atrium; type: functional, tissue-based; settings: Cardiac atrium; outline: as §2
# [9] = molecular target: Histamine H2 receptor (Cavia porcellus) (UniProt P47747); test: Agonistic activity relative to histamine on electrically stimulated papillary muscle of guinea pig; type: functional, tissue-based; settings: Muscle tissue; outline: as §3
# Histamine H1 receptor = Histamine H1 receptor (Cavia porcellus, UniProt P31389); test: Antagonist activity at histamine H1 receptor against histamine in isolated ileum of guinea pig.; type: functional, tissue-based; settings: read-out: pA2 (converted)
# Outline: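 Isolated guinea pig ileum contracted by histamine, with histamine dihydrochloride as the standard agonist in cumulative dose-response curves. pA2 was derived. For compounds that depressed the histamine maximum at 10 µM, -log KB was taken at 3 µM antagonist from log(DR-1) = log[ant.] - log KB.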
# Sequence of Histamine H2 receptor (Cavia porcellus) (P47747 whole entry): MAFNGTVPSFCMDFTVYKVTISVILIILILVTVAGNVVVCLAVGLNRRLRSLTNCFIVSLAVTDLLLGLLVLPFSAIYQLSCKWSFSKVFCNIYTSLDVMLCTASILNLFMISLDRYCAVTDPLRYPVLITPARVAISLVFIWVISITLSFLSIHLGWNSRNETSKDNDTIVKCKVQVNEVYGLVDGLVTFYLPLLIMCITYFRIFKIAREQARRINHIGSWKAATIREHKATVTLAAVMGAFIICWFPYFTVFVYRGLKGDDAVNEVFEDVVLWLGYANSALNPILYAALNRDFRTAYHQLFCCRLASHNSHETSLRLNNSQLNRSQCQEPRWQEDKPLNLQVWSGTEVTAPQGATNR
# Sequence of Histamine H1 receptor (P31389 whole entry): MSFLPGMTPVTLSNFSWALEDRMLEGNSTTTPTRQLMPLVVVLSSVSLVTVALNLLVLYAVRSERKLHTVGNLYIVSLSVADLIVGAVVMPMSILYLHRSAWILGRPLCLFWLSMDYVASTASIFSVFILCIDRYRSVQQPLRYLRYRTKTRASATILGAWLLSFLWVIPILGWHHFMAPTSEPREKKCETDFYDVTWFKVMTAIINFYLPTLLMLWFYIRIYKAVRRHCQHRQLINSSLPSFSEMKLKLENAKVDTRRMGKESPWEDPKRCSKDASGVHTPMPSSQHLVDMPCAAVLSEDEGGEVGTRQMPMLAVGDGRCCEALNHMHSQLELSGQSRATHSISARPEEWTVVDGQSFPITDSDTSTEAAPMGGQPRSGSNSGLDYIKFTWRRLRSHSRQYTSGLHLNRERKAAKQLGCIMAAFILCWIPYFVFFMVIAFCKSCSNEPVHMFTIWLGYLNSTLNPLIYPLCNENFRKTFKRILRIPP
compound,measurement,setting,value
N=C(NCCCc1c[nH]cn1)NCCC(c1ccccc1)c1ccccn1 (stereo not given),Delta heart rate,Cavia porcellus [1],70
same,Delta LV,Cavia porcellus [2],76
same,Delta coronary flow,Cavia porcellus [3],121
same,Relative potency,Cavia porcellus [4],63
same,Intrinsic activity,[5],1
same,Intrinsic activity,[6],0.7
same,Relative potency,[7],24.5
same,pD2,[8],7.39
same,pD2,[9],7.37
same,Kb,Histamine H1 receptor,97.7 nM
